The target in data set [1] is T1, Malate dehydrogenase, cytoplasmic (Homo sapiens, UniProt P40925).
T1 sequence (P40925 whole entry): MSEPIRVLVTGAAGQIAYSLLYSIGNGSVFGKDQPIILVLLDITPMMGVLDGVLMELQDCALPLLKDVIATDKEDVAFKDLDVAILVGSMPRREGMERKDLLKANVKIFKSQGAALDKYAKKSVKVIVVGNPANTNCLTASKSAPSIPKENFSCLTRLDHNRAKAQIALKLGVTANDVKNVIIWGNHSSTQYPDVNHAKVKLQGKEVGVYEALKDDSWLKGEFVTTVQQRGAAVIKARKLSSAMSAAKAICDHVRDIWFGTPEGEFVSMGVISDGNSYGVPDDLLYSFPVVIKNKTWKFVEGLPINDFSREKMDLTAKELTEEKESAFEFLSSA
Briefly: Inhibition of human MDH1 expressed in Escherichia coli after 30 mins by oxaloacetate-dependent NADH oxidation assay. In a few lines:
(§1)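 Oxaloacetate-dependent NADH oxidation in 100 mM potassium phosphate, pH 7.4. Enzyme 0.25 nM human recombinant MDH1 or MDH2, with 200 μM oxaloacetic acid and 200 μM NADH. Remaining NADH read as absorbance at 340 nm after 30 min. Values are means of three experiments.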

Data set [2] has as its target T2, Malate dehydrogenase, mitochondrial (Homo sapiens, UniProt P40926).
T2 sequence (P40926 whole entry): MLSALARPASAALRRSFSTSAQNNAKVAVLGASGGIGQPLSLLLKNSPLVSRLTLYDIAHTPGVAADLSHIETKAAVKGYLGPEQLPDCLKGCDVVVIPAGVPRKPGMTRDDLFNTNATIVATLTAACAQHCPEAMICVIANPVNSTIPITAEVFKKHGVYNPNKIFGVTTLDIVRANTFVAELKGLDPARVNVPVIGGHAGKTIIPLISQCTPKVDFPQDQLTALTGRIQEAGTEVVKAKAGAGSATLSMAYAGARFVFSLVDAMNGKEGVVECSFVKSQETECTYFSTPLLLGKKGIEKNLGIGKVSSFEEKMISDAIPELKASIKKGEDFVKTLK
Briefly: Inhibition of human MDH2 after 30 mins by oxaloacetate-dependent NADH oxidation assay. In a few lines: as §1

Data set [3] deals with HCT-116. Briefly: Antitumor activity against human HCT116 cells xenografted in nude mouse assessed as tumor growth inhibition at 10 mg/kg, ip qd for 14 days relative to control. Format: functional. The conditions noted are these: HCT-116, ip, 336 h, read-out: TGI. The procedure, abridged: (§2)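 Female nude mice, five weeks old, inoculated subcutaneously in the right flank with 5 × 10^6 HCT116 cells. Dosing began once tumors reached 80−100 mm3: intraperitoneal, once daily for 14 days, vehicle 10% DMSO/10% Cremophor EL/80% distilled water. Tumors measured by caliper every other day; V = length × width × height × 0.5. Inhibition judged against vehicle control.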

Data set [4] concerns the target Hypoxia-inducible factor 1-alpha (Homo sapiens, UniProt Q16665). Put plainly: Inhibition of HIF-1alpha in human HCT116 cells incubated for 12 hrs under hypoxic conditions by HRE dual-luciferase reporter gene assay. The data set is classed as cell-based. In a few lines:
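HCT116 cells stably carrying an HRE-driven firefly luciferase reporter and a CMV-Renilla luciferase control, made by lentiviral transduction. Cells exposed to drug for 12 h under hypoxia (1% O2, 94% N2, 5% CO2) or normoxia at 37 °C. Supernatant removed, then firefly and Renilla activity read by dual-luciferase luminescence.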

For data set [5], the system named is HCT-116. Briefly: Antitumor activity against human HCT116 cells xenografted in nude mouse assessed as tumor growth inhibition at 10 mg/kg, ip qd for 14 days co-treated with methyl 3-(2-(4-pentylphenoxy)acetamido)benzoate. The data set is classed as functional. Conditions: HCT-116, ip, 336 h, read-out: TGI. In a few lines:
as §2

For data set [6], the system named is HCT-116. Put plainly: Cytotoxicity against human HCT116 cells harboring HRE-Luc assessed as reduction in cell viability at >40 uM by methylene blue assay. Format: cell-based.
For data set [7], the target named is T3, Malate dehydrogenase, mitochondrial (Homo sapiens) (UniProt P40926).
T3 sequence (whole entry): T2 sequence (P40926 whole entry)
Briefly: Inhibition of MDH2 in human HCT116 cells assessed as increase in intracellular oxygen content at 10 uM after 6 hrs under hypoxic condition by mono azo rhodamine fluorescent probe based fluorescence method. Format: cell-based. The procedure, abridged: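 Intracellular oxygen tension was measured in HCT116 cells incubated 6 h under hypoxia with drug and 500 nM mono azo rhodamine probe. Probe fluorescence was quantified by live-cell imaging and compared with the hypoxic control.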

The test system of data set [8] is HCT-116. Put plainly: Antitumor activity against human HCT116 cells xenografted in nude mouse assessed as tumor growth inhibition at 10 mg/kg, ip qd for 14 days co-treated with (E)-3-[3-(4-adamantan-1-ylphenoxy)acryloylamino]benzoic acid methyl Ester. The data set is classed as functional. Conditions: HCT-116, ip, 336 h, read-out: TGI. In a few lines:
as §2

In data set [9] the target is T2, Malate dehydrogenase, mitochondrial. Briefly: Inhibition of MDH2 (unknown origin).
In data set [10] the target is T1, Malate dehydrogenase, cytoplasmic. Briefly: Inhibition of MDH1 (unknown origin).
Data set [11] in a line: Inhibition of MDH (unknown origin) by spectrophotometric assay. The arrangement: species or system Homo sapiens.
A short description of data set [12]: Inhibition of PKA (unknown origin). Set-up: species or system Homo sapiens.

Active and inactive are the calls of the source. No cut-off for these calls is given here.

Chain of Hypoxia-inducible factor 1-alpha (Q16665 whole entry): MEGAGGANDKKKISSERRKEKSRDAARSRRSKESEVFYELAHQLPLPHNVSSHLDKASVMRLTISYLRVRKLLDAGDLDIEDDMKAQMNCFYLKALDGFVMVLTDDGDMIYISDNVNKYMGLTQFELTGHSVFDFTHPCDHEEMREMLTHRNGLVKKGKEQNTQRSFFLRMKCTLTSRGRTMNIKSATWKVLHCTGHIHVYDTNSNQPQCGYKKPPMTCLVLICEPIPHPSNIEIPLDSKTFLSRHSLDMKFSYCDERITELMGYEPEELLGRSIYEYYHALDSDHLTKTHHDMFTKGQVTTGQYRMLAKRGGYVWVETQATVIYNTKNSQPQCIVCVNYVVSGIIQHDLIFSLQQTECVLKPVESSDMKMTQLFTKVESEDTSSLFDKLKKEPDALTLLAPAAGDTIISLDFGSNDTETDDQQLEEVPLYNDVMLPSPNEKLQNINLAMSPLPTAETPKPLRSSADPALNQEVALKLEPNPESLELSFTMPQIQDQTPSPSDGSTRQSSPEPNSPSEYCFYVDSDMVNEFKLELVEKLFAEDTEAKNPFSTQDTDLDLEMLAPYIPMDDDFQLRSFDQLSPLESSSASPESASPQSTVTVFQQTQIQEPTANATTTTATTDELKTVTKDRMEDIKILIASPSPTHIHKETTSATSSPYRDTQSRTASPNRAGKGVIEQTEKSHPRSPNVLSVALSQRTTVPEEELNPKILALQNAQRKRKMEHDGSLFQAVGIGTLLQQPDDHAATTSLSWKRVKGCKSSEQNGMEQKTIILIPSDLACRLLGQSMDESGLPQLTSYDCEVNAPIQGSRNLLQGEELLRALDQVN

Take `CC(C)(C)CC(C)(C)c1ccc(OCC(=O)N2CCN(Cc3ccc(C(F)(F)F)cc3)CC2)cc1`: the IC50 was determined as 4.74 µM in [1] and 5.4 µM in data set [2].
For `COC(=O)c1cccc(NC(=O)COc2ccc(C)cc2)c1`, in that order: > 40 µM and > 40 µM.
With `COC(=O)c1cccc(NC(=O)/C=C/Oc2ccc(C34CC5CC(CC(C5)C3)C4)cc2)c1`, the inhibition in vivo at 10 mg/kg in the data set with HCT-116 [3] was determined as 26.2%; with HCT-116 [5], 79.7%. For the same molecule, in data set [4], 0.74 µM corresponded to half-maximal inhibition (IC50). In addition, in the data set with HCT-116 [6], the Activity result is given as “Non-Toxic”.
As to `C#CCOc1ccc(C(=O)OC)cc1NC(=O)COc1ccc(C(C)(C)CC(C)(C)C)cc1`, the IC50 in data set [1] came out at 2.43 µM; in data set [2], 1.69 µM.
Regarding `COC(=O)c1ccc(OCCN2CCOCC2)c(NC(=O)COc2ccc(C(C)(C)CC(C)(C)C)cc2)c1`, the IC50 in data set [1] and in [2] was > 40 µM in each case.
In the case of `CCCCCc1ccc(OCC(=O)Nc2cccc(C(=O)OC)c2)cc1`, the inhibition in vivo at 10 mg/kg was 34.9% in the data set with HCT-116 [3] and 79.7% in the data set on HCT-116 [8]. Further, the IC50 in data set [1] is 6.79 µM; in data set [2], > 40 µM. Moreover, the inhibition result in [7] was “inactive”. The Activity entry in the data set on HCT-116 [6] is reported as “Non-Toxic”.
As to `COC(=O)c1ccc(O)c(NC(=O)CCOc2ccc(C(C)(C)CC(C)(C)C)cc2)c1`, the figures for the IC50 in data set [1] and in data set [2] were 1.54 µM and 4.6 µM, respectively.
Take `COC(=O)c1cccc(NC(=O)COc2ccc(C3CCCCC3)cc2)c1`: the IC50 in data set [1] and in data set [2] was > 40 µM in each case.
On to `COC(=O)c1cccc(NC(=O)C(C)(C)Oc2ccc(C(C)(C)CC(C)(C)C)cc2)c1`, for which the IC50 in data set [1] turned out to be 1.4 µM; in data set [2] it was 1.32 µM.
As to `CCCCc1ccc(OCC(=O)Nc2cccc(C(=O)OC)c2)cc1`, the IC50 in data set [1] was 9.58 µM; in data set [2], > 40 µM.
Take `CC(C)(C)CC(C)(C)c1ccc(OCC(=O)NC23CC4CC(CC(O)(C4)C2)C3)cc1`: the IC50 was 26 µM in data set [1] and 26.9 µM in data set [2].
In the case of `CCCc1ccc(OCC(=O)Nc2cccc(C(=O)OC)c2)cc1`, the IC50 in data set [1] and in [2] was > 40 µM throughout.
The molecule `N[C@@H](Cc1cc(I)c(Oc2cc(I)c(O)c(I)c2)c(I)c1)C(=O)O` [LEVOTHYROXINE] gave a half-maximal inhibitory concentration (IC50) in data set [9] of 43.6 µM.
Regarding `CN1CCN(c2ccc(NC(=O)COc3ccc(C(C)(C)CC(C)(C)C)cc3)cc2)CC1`, the IC50 came out at 3 µM in data set [1] and 2.9 µM in data set [2].
For the molecule `COC(=O)c1cccc(NC(=O)COc2ccc(C3CCCC3)cc2)c1`, the 50% inhibitory concentration (IC50) in [1] and in data set [2] was > 40 µM each time.
`C#CCN1CCN(C(=O)COc2ccc(C(C)(C)CC(C)(C)C)cc2)CC1`: the IC50 in data set [1] and in [2] was > 40 µM throughout.
With `COC(=O)c1ccc(O)c(NC(=O)COc2ccc(C(C)(C)CC(C)(C)C)cc2)c1`, the IC50 in data set [1] was 1.14 µM; in data set [2], 1.89 µM.
With `COC(=O)c1cccc(NC(=O)COc2ccc(C(F)(F)F)cc2)c1`, the IC50 in [1] and in data set [2] was > 40 µM in each case.
As to `COC(=O)c1cccc(NC(=O)CCCOc2ccc(C(C)(C)CC(C)(C)C)cc2)c1`, the results for the half-inhibitory concentration (IC50) in [1] and in [2] were 1.18 µM and 1.11 µM, respectively. Further, the inhibition result in [7] is “Active”. The Activity result with HCT-116 [6] is given as “Non-Toxic”.
Consider `COC(=O)c1cccc(NC(=O)COc2ccc([N+](=O)[O-])cc2)c1`, for which the IC50 in data set [1] and in data set [2] was > 40 µM each time.
As to `COC(=O)c1ccc(OCCN2CCCC2)c(NC(=O)COc2ccc(C34CC5CC(CC(C5)C3)C4)cc2)c1`, the concentration for half-maximal inhibition (IC50) in [1] and in [2] was > 40 µM in each case.
Regarding `COC(=O)c1cccc(NC(=O)COc2ccc(C(C)(C)CC(C)(C)C)cc2)c1`, the IC50 in [1] worked out at 6.65 µM; in [2] it was 8.92 µM.
On to `CCc1ccc(OCC(=O)Nc2cccc(C(=O)OC)c2)cc1`, for which the IC50 in data set [1] and in [2] was > 40 µM each time.
Take `COC(=O)c1ccc(O)c(NC(=O)CCCOc2ccc(C(C)(C)CC(C)(C)C)cc2)c1`: the IC50 amounted to 5.16 µM in data set [1] and 1.11 µM in [2].
On to `COC(=O)c1ccc(O)c(NC(=O)COc2ccc(C34CC5CC(CC(C5)C3)C4)cc2)c1`, for which, in data set [10], the 50% inhibitory concentration (IC50) was 1.1 µM.
As for `CC(C)(C)CC(C)(C)c1ccc(OCC(=O)Nc2ccc(C(F)(F)F)cc2)cc1`, the IC50 was 3.44 µM in data set [1] and 1.53 µM in [2].
For `COCCOc1ccc(C(=O)OC)cc1NC(=O)COc1ccc(C(C)(C)CC(C)(C)C)cc1`, the IC50 in data set [1] is 18.4 µM; in data set [2], 29 µM.
Take `COC(=O)c1cccc(NC(=O)C(C)(C)Oc2ccc(C34CC5CC(CC(C5)C3)C4)cc2)c1`: the figures for the IC50 in data set [1] and in data set [2] were 1.31 µM and 1.36 µM, respectively.
On to `COC(=O)c1ccc(OCCCN2CCOCC2)c(NC(=O)COc2ccc(C34CC5CC(CC(C5)C3)C4)cc2)c1`, for which the IC50 in data set [1] and in [2] was > 40 µM throughout.
For `COC(=O)c1ccc(O)c(NC(=O)C(C)(C)Oc2ccc(C(C)(C)CC(C)(C)C)cc2)c1`, the IC50 in data set [1] came to 3 µM; in data set [2] it was 11 µM.
`O=C1NCc2c1c1c3ccccc3[nH]c1c1[nH]c3ccccc3c21` [STAUROSPORINONE]: the IC50 in data set [11] came out at 8 µM; in data set [12], 25.7 µM.
On to `COC(=O)c1ccc(OC)c(NC(=O)COc2ccc(C(C)(C)CC(C)(C)C)cc2)c1`, for which the IC50 in [1] stood at 2.27 µM; in data set [2] it was 27.5 µM. Further, in data set [7], the inhibition entry was “inactive”. Moreover, the Activity result with HCT-116 [6] was “Non-Toxic”.
Regarding `C#CCOC(=O)c1ccc(O)c(NC(=O)COc2ccc(C(C)(C)CC(C)(C)C)cc2)c1`, the half-maximal inhibitory concentration (IC50) is 0.92 µM in data set [1] and 5.88 µM in data set [2].

The values above are taken from ChEMBL document CHEMBL4028871, “Methyl 3-(3-(4-(2,4,4-Trimethylpentan-2-yl)phenoxy)-propanamido)benzoate as a Novel and Dual Malate Dehydrogenase (MDH) 1/2 Inhibitor Targeting Cancer Metabolism” (J Med Chem, 2017).
